Test results as given in ChEMBL document CHEMBL1828575, “Design, synthesis and antiproliferative activities of biarylolefins based on polyhydroxylated and carbohydrate scaffolds” (Eur J Med Chem, 2011).
Calls of active or inactive are those of the source. No cut-off for these calls is given here.

Key:
Ovis aries = species on record: Ovis aries; test: Inhibition of sheep brain tubulin polymerization at 10 uM
Outline: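 Microtubule protein from sheep brain, purified by two assembly/disassembly cycles (37 °C/0 °C), in 100 mM MES pH 6.6, 1 mM EGTA, 0.5 mM MgCl₂. Compounds in DMSO were tested at a single concentration, with incubation at 37 °C for 10 min and then 0 °C for 5 min before measuring assembly rate, following a modified Guénard protocol.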

[1] = Inhibition of sheep brain tubulin polymerization; set-up: species or system Ovis aries

COc1ccc(C(=O)c2cc(OC)c(OC)c(OC)c2)cc1O [PHENSTATIN]
tubulin polymerization inhibition call (active/not active) (Ovis aries): Active | IC50 [1]: 7.9 µM
